For data set [1], the target named is T1, Tryptophan 5-hydroxylase 1 (Homo sapiens, UniProt P17752).
T1 sequence (P17752 whole entry): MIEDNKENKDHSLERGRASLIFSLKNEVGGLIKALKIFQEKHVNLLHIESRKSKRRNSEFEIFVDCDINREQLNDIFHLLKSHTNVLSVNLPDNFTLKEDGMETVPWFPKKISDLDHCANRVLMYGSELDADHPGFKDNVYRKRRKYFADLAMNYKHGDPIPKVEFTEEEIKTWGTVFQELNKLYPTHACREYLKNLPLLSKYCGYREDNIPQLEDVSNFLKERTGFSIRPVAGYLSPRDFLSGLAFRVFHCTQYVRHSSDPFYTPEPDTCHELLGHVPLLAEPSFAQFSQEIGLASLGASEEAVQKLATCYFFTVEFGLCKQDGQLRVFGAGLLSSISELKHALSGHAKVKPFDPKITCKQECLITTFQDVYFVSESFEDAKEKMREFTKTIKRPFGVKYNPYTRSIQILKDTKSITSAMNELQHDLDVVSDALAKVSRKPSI
Description: Inhibition of human recombinant TPH1 by continuous fluorescence assay. The procedure, abridged:
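Purified recombinant human TPH1 was tested in a continuous fluorescence assay. IC50 was taken from inhibition of enzyme activity.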

Data set [2] concerns RBL-2H3. Description: Inhibition of serotonin biosynthesis in rat RBL2H3 cells after 3 days. It is filed as functional, cell-based. To be noted: RBL-2H3, 72 h. The procedure, abridged:
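Serotonin biosynthesis was measured in rat mastocytoma RBL-2H3 cells. EC50 was taken from inhibition of that biosynthesis.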

Data set [3] in a line: Plasma clearance in C57 albino mouse at 1 mg/kg, iv. The class given is ADME, organism-based. On the set-up: dose 1 mg/kg, route intravenous. The procedure, abridged: (§1)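 Male C57-albino mice were used in two groups. One group received a single 1 mg/kg intravenous injection and the other a 10 mg/kg oral gavage dose. Plasma levels gave clearance and Vss (iv), and Cmax, AUC and oral bioavailability (po).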

The nature of data set [4]: Volume of distribution at steady state in C57 albino mouse at 1 mg/kg, iv. It is filed as ADME, organism-based. The arrangement: dose 1 mg/kg, route intravenous. The note with it: in vivo, read-out: Vdss. Summed up: as §1
Data set [5] in a line: Cmax in C57 albino mouse at 10 mg/kg, po. The class given is ADME, organism-based. On the set-up: dose 10 mg/kg, route oral. To be noted: in vivo. The procedure, abridged: as §1
In data set [6] the test system is Mus musculus. As to the kind of experiment: AUC in C57 albino mouse at 10 mg/kg, po. The class given is ADME, organism-based, Plasma. On the set-up: dose 10 mg/kg, route oral. The note with it: in vivo. Summed up:
as §1

Data set [7] is described as follows: Oral bioavailability in C57 albino mouse at 10 mg/kg. The class given is ADME, organism-based. The note with it: in vivo. Summed up:
as §1

Data set [8] concerns Mus musculus. Description: Reduction of serotonin level in mouse blood at 100 mg/kg, ip bid for 5 days. It is filed as functional. The arrangement: scale not given: the % may be the effect or the level left. To be noted: route intraperitoneal. The procedure, abridged: (§2)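 Mice were dosed at 100 mg/kg twice daily (200 mg/kg/day) for five days, by intraperitoneal injection or oral gavage. 5-HT levels were then measured in blood and intestine (duodenum) and reported as percent decrease.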

The subject of data set [9] is Mus musculus. As to the kind of experiment: Reduction of serotonin level in mouse duodenum at 100 mg/kg, ip bid for 5 days. It is filed as functional. On the set-up: scale not given: the % may be the effect or the level left. The note with it: route intraperitoneal. The procedure, abridged:
as §2

Data set [10] deals with Mus musculus. As to the kind of experiment: Reduction of serotonin level in mouse blood at 100 mg/kg, po bid for 5 days. It is filed as functional. On the set-up: scale not given: the % may be the effect or the level left. Summed up: as §2
Data set [11] deals with Mus musculus. As to the kind of experiment: Reduction of serotonin level in mouse duodenum at 100 mg/kg, po bid for 5 days. It is filed as functional. The arrangement: scale not given: the % may be the effect or the level left. Summed up: as §2
In data set [12] the test system is Mus musculus. As to the kind of experiment: Reduction of serotonin level in mouse blood at 100 mg/kg, ip bid for 8 days. The arrangement: scale not given: the % may be the effect or the level left. The class given is functional. The note with it: route intraperitoneal.
Data set [13] concerns Mus musculus. As to the kind of experiment: Reduction of serotonin level in mouse duodenum at 100 mg/kg, ip bid for 8 days. The class given is functional. The arrangement: scale not given: the % may be the effect or the level left. The note with it: route intraperitoneal.
For data set [14], the species on record is Mus musculus. Description: Reduction of serotonin level in mouse brain. It is filed as functional, organism-based.

The source made the active and inactive calls. The rule behind the calls is not given here.

The values that follow come from ChEMBL document CHEMBL1155300, “Substituted 3-(4-(1,3,5-triazin-2-yl)-phenyl)-2-aminopropanoic acids as novel tryptophan hydroxylase inhibitors” (Bioorg Med Chem Lett, 2009).

What is called IC50 is the concentration needed to halve the response being measured. What is called EC50 is the concentration needed to bring the measured effect to its halfway point. For the molecule `CC(C)(Nc1nc(N)nc(-c2ccc(C[C@H](N)C(=O)O)cc2)n1)c1ccc2ccccc2c1`, the 50% inhibitory concentration (IC50) in data set [1] worked out at 55 nM. The molecule further registered a 50% effective concentration (EC50) in [2] of 1700 nM.

Turning to `Nc1nc(NCc2ccc(C(F)(F)F)cc2)nc(-c2ccc(C[C@H](N)C(=O)O)cc2)n1`, the IC50 in [1] stood at 120 nM. This molecule returned a half-maximal effective concentration (EC50) in data set [2] of 36000 nM.

Turning to `Nc1nc(NCc2cccc(-c3ccccc3)c2)nc(-c2ccc(C[C@H](N)C(=O)O)cc2)n1`, in [1], the IC50 came out at 38 nM. This molecule had an EC50 in [2] of 1400 nM.

For the molecule `CCC(Nc1nc(N)nc(-c2ccc(C[C@H](N)C(=O)O)cc2)n1)c1ccc2ccccc2c1` (stereo not given in full), the IC50 in data set [1] was found to be 150 nM. This molecule also returned a concentration giving a half-maximal response (EC50) in data set [2] of 2300 nM.

With `C[C@H](c1ccc2ccccc2c1)N(C)c1nc(N)nc(-c2ccc(C[C@H](N)C(=O)O)cc2)n1`, the IC50 in data set [1] was found to be 50 nM. In data set [2], this molecule had a half-maximal effective concentration (EC50) of 480 nM.

As to `Nc1nc(NCc2ccc(Oc3ccccc3)cc2)nc(-c2ccc(C[C@H](N)C(=O)O)cc2)n1`, in data set [1], the IC50 came to 150 nM. Besides, the concentration for a half-maximal effect (EC50) in data set [2] is 3400 nM.

Regarding `CC(Nc1nc(N)nc(-c2ccc(C[C@H](N)C(=O)O)cc2)n1)c1ccc(-c2ccccc2)cc1` (stereo not given in full), the IC50 in data set [1] is 24 nM. The molecule further displayed an EC50 in data set [2] of 2500 nM.

Consider `CC(Nc1nc(N)nc(-c2ccc(C[C@H](N)C(=O)O)cc2)n1)C12CC3CC(CC(C3)C1)C2` (stereo not given in full), for which the IC50 in data set [1] turned out to be 19 nM. In addition, the midpoint of the response in [2], the EC50, lay at 820 nM.

As to `Nc1nc(OC(c2ccc3ccccc3c2)C(F)(F)F)nc(-c2ccc(C[C@H](N)C(=O)O)cc2)n1` (stereo not given in full), the IC50 in data set [1] is 320 nM. Further, the EC50 in data set [2] amounted to 9600 nM.

Turning to `Nc1nc(NCc2ccccc2)nc(-c2ccc(C[C@H](N)C(=O)O)cc2)n1`, the IC50 in data set [1] worked out at 500 nM. In addition, in data set [2], the concentration giving a half-maximal response (EC50) was > 11000 nM.

In the case of `Nc1nc(NCC2CCCCC2)nc(-c2ccc(C[C@H](N)C(=O)O)cc2)n1`, the IC50 in data set [1] stood at 120 nM. In addition, the EC50 in [2] is > 11000 nM.

For the molecule `Nc1nc(NCc2ccc(-c3ccc(C(F)(F)F)cc3)cc2)nc(-c2ccc(C[C@H](N)C(=O)O)cc2)n1`, in data set [1], the IC50 was determined as 160 nM. Also, the concentration for a half-maximal effect (EC50) in [2] turned out to be 4100 nM.

`N[C@@H](Cc1ccc(-c2nc(NCc3ccc4ccccc4c3)nc(N3CCOCC3)n2)cc1)C(=O)O`: in data set [1], the IC50 was 15600 nM. Moreover, in data set [2], the EC50 is > 40000 nM.

For `Nc1nc(NCc2ccccc2-c2ccccc2)nc(-c2ccc(C[C@H](N)C(=O)O)cc2)n1`, the IC50 in data set [1] stood at 7 nM. Also, the EC50 in data set [2] is 2200 nM.

For the molecule `CC(Nc1ncnc(-c2ccc(C[C@H](N)C(=O)O)cc2)n1)c1ccc2ccccc2c1` (stereo not given in full), the half-maximal inhibitory concentration (IC50) in [1] stood at 190 nM. Besides, the concentration for a half-maximal effect (EC50) in data set [2] is 16200 nM.

As for `CC(C)C(Nc1nc(N)nc(-c2ccc(C[C@H](N)C(=O)O)cc2)n1)c1ccc2ccccc2c1` (stereo not given in full), the half-inhibitory concentration (IC50) in data set [1] was found to be 250 nM. The molecule further came in with a concentration for a half-maximal effect (EC50) in data set [2] of 5700 nM.

As for `Cc1ccc(CNc2nc(N)nc(-c3ccc(C[C@H](N)C(=O)O)cc3)n2)cc1C`, the IC50 in [1] was found to be 100 nM. In addition, the half-maximal effective concentration (EC50) in data set [2] was > 11000 nM.

With `Nc1nc(NC(c2ccc3ccccc3c2)C(F)(F)F)nc(-c2ccc(C[C@H](N)C(=O)O)cc2)n1` (stereo not given in full), the half-inhibitory concentration (IC50) in data set [1] stood at 330 nM. The same molecule registered an EC50 in [2] of 6300 nM.

For `Nc1nc(NCc2ccc(-c3ccccc3)cc2)nc(-c2ccc(C[C@H](N)C(=O)O)cc2)n1`, the IC50 in data set [1] was found to be 60 nM. Moreover, the EC50 in data set [2] was 1800 nM.

`Nc1nc(NCc2ccc3ccccc3c2)nc(-c2ccc(C[C@H](N)C(=O)O)cc2)n1`: a half-maximal effect in [2] (EC50) was put at 2100 nM.

For `Cc1ccc(-c2ccc(CNc3nc(N)nc(-c4ccc(C[C@H](N)C(=O)O)cc4)n3)cc2)cc1`, the IC50 in data set [1] was 14 nM. For the same molecule, the half-maximal effective concentration (EC50) in [2] amounted to 2300 nM.

Consider `CC(C)CC(Nc1nc(N)nc(-c2ccc(C[C@H](N)C(=O)O)cc2)n1)c1ccc2ccccc2c1` (stereo not given in full), for which the IC50 in [1] came to 120 nM. Also, the EC50 in data set [2] was > 11000 nM.

For `CNc1nc(N[C@H](C)c2ccc3ccccc3c2)nc(-c2ccc(C[C@H](N)C(=O)O)cc2)n1`, the concentration for half-maximal inhibition (IC50) in [1] amounted to 610 nM. In addition, the EC50 in data set [2] is 10200 nM.

As a reminder, the clearance is the rate of elimination divided by the concentration. A word on the Cmax: it is the highest concentration seen after dosing. Broadly, the AUC is the area under the concentration-time curve, a measure of exposure. A word on the bioavailability: it is the share of a dose that reaches the circulation, judged against a reference dose that is usually intravenous. Consider `C[C@@H](Nc1nc(N)nc(-c2ccc(C[C@H](N)C(=O)O)cc2)n1)c1ccc2ccccc2c1`, for which the EC50 in data set [2] stood at 300 nM. The same molecule gave a clearance in data set [3] of 8.33 mL/min/kg. For the same molecule, the Vd in data set [4] was 0.5 L/kg. Moreover, in data set [5], the Cmax came to 500 nM. Besides, in [6], the area under the curve (AUC) turned out to be 1.6 µM·h. The molecule also yielded a bioavailability in data set [7] of 5%. Also, the Activity in data set [8] is on record as 26%; in [9] it was 37%; in [10], 17%; in data set [11], 38%; in data set [12], 50%; in data set [13] it was 57%. The outcome in data set [14] was inactive.

As to `C[C@H](Nc1nc(N)nc(-c2ccc(C[C@H](N)C(=O)O)cc2)n1)c1ccc2ccccc2c1`, the concentration for half-maximal inhibition (IC50) in [1] came out at 44 nM. Besides, the EC50 in data set [2] was 2800 nM.
